Source: PubChem BioAssay
FXIa inh: inhibitors of human coagulation factor XIa. P03951. purified FXIa, Boc-Glu-Ala-Arg-AMC fluorogenic substrate. inhibition, % at 5 µM. hit rate 0.14% among 220,000. AID 798;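 active = inhibition of at least 40%; inactive = inhibition below 40%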;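 also: fluorescence of freed AMC excited at 355 nm; 0% = enzyme without compound and 100% = no enzyme blank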
Target sequence (P03951 19-387 limits assumed): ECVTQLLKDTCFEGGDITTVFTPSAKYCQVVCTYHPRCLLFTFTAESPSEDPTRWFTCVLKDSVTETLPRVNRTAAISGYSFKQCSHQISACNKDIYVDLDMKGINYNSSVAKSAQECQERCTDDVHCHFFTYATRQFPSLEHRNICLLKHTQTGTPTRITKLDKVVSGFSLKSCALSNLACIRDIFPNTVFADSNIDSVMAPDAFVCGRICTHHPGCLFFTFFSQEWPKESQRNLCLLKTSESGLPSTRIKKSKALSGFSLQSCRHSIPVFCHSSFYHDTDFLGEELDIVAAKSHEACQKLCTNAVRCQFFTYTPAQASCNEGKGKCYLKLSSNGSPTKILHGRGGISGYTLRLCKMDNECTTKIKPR
Target sequence (P03951 388-625 limits assumed): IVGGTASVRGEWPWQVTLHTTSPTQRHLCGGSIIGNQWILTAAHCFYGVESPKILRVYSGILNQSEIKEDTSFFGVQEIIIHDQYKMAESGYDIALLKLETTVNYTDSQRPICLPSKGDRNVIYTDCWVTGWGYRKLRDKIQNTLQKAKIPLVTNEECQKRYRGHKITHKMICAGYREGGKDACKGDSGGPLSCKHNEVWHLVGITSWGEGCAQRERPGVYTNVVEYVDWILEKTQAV
Thrombin inh: inhibitors of human thrombin. P00734. alpha-thrombin, Boc-VPR-AMC fluorogenic substrate cleavage. inhibition, % at 5 µM. hit rate 0.26% among 220,000. AID 1046;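 active = inhibition at or above 40%; inactive = inhibition below 40%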;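 also: 0% = enzyme with no compound and 100% = wells without enzyme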
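signal = AMC fluorescence, 355/460 nm | material = human alpha-thrombin enzyme | control set = enzyme without compound as high, wells lacking enzyme as low | times = reaction at room temperature | read-out basis = percent inhibition scaled between no-compound controls and no-enzyme blanks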
Furin inhibitor: inhibitors of human furin | purified furin, fluorogenic substrate cleavage | inhibition, % at 20 µM or 30 µM | hit rate 0.061% among 220,000 | AID 463115; in the data active = inhibition above about 25%
PERK inh: inhibitors of human PERK kinase; hit rate 0.17% among 220,000; inhibition, % at 5.6 µM; CHO PERK-DD fusion, SEAP luminescence translation reporter;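 active = inhibition above the mean inhibition of all tested compounds plus 3 SD, set separately per screening campaign, cut at about 2.9% in these data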;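 also: PERK kinase domain activated by AP20187 dimerizer at 100 nM; 0% = DMSO with dimerizer and 100% = rapamycin at 8.4 µM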
FXIIa inh 1536: inhibitors of human coagulation factor XIIa. P00748. purified FXIIa, Boc-QGR-AMC fluorogenic substrate, 2 h. inhibition, % at 5 µM. hit rate 0.3% among 220,000; in the data active = inhibition above about 40%;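 also: 0% = enzyme with no compound and 100% = blank without enzyme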
hK5 inh: kallikrein 5 (human) inhibition; recombinant hK5, fluorogenic AMC substrate cleavage; inhibition, % at 5 µM; hit rate 0.59% among 210,000; AID 873;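 active = inhibition of 40% or more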;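 also: 0% = enzyme controls without compound and 100% = no-enzyme blanks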
Starred values were filed as active, the others as inactive; x = no result given. Hits are enriched below; roughly 1.2% of the tested compounds scored in any of these assays.

SMILES	FXIa inh	Thrombin inh	Furin inhibitor	PERK inh	FXIIa inh 1536	hK5 inh
CCOC(=O)Cc1csc(NC(=O)CCC(=O)O)n1	1	-2	-22	1	5	0
Cc1ccc(NCC(=O)N/N=C/c2cc(O)ccc2[N+](=O)[O-])cc1	1	0	-7	-1	12	-2
S=C1NC[C@H](c2ccccc2)N1CC1CCCCC1	-2	-6	-34	1	6	0
Cc1cscc1NC(=O)/C=C/C(=O)O	9	0	-8	3.5*	3	1
CC(=O)c1ccc(O)c(CSC2=NCCS2)c1	27	67*	-5	1	26	34
CCOC(=O)CN1CC23C=CC(O2)C(C(=O)Nc2ccc(OCC)cc2)C3C1=O (stereo not given)	7	4	-21	1	15	43*
CCOC(=O)c1cc(C)sc1/N=C/C1=C(O)CCCC1=O	-10	-8	36*	-1	-1	-4
COC(=O)c1[nH]c2cc(C)ccc2c1NC(=O)CN1CCc2cc(OC)c(OC)cc2C1	-8	4	-17	-1	-1	97*
Cc1ccc(-c2nn(-c3ccccc3)cc2/C=N/NS(=O)(=O)c2ccccc2)cc1	26	2	-12	-1	45*	-12
CC1=CC(C)(C)[N+](C)(C)c2ccc(C)cc21	-5	-11	-26	1	-1	10
CC(C)NC(=O)c1ccc(C(C)C)cc1	-1	78*	-25	1	7	5
O=C(NCCc1ccccc1)c1cc(=O)c2ccccc2o1	24	17	-14	0	52*	47*
Cc1oc2c(O)c(O)ccc2c(=O)c1-c1cnn(-c2ccccc2)c1	7	13	-16	0	7	32
CN1CCN(S(=O)(=O)c2ccc(Br)s2)CC1	3	18	-17	1	48*	33
CC(=O)c1cccc(N(CC(=O)O)S(C)(=O)=O)c1	-8	-4	-16	1	7	8
N#Cc1cc(C(=O)c2ccccc2O)cn(-c2ccc(Cl)cc2)c1=O	3	7	-4	0	8	6
CC1=Nc2ccccc2N=C(NC(=O)c2ccccc2)C1c1ccccc1 (stereo not given)	-3	-3	-22	0	4	-5
CC(=O)N1CC2([N+](=O)[O-])CN(C(C)=O)CC([N+](=O)[O-])(C1)C2(C)C	0	x	-17	0	-1	-6
CC1CCN(c2nc3ccccc3nc2C(C#N)C(=O)OC2CCCCC2)CC1 (stereo not given)	7	4	-7	2	13	1
CCN1/C(=C/c2ccc3cc(C)cc(C)c3[n+]2CC)Sc2cc(C)ccc21	-1	-3	0	0	7	4
O=C1CC(O)(C(F)(F)F)Oc2c1ccc1ccccc21 (stereo not given)	8	30	-44	0	15	93*
CCN1CCS/C1=C\C=C\C1=[N+](CC)CCS1	6	5	43*	0	18	19
O=C(CC1(O)C(=O)Nc2ccc(Br)cc21)c1ccc2c(c1)OCO2 (stereo not given)	4	50*	-22	0	15	-5
COc1ccc(S(=O)(=O)NNC(=O)C2CC(c3cccnc3)=NO2)cc1 (stereo not given)	-3	-8	-16	0	4	-2
Cc1cc(C)n(CC2CC(=O)N(c3ccc(Cl)c(Cl)c3)C2=O)n1 (stereo not given)	18	21	-17	0	16	54*
SMILES	FXIa inh	Thrombin inh	Furin inhibitor	PERK inh	FXIIa inh 1536	hK5 inh
CCC(=O)N1c2ccccc2NC2=C(C(=O)CC(C)(C)C2)C1c1cccnc1 (stereo not given)	-4	4	-2	-1	7	-8
CCn1c(SCC(=O)N2CCN(c3ccccc3)CC2)nnc1-c1cc2cc(Cl)ccc2o1	18	16	-18	1	47*	0
COc1ccc(C2C(C(=O)NCc3ccccn3)CCC(=O)N2c2cc(OC)c(OC)c(OC)c2)cc1 (stereo not given)	-6	-6	-19	1	4	-4
CCOC(=O)C(Cc1ccccc1)c1ccnc2ncnn12 (stereo not given)	-5	2	-25	2	0	-12
CC(Sc1ncc(C(F)(F)F)cc1Cl)C(=O)NCC1CCCO1 (stereo not given)	-2	-2	-24	1	3	x
NC(=O)c1ccccc1N/C=C/C(=O)c1ccc(F)cc1	3	5	27*	0	9	-11
CCN1/C(=C/c2ccc3cccc(C)c3[n+]2CC)Sc2ccccc21	13	40	-16	0	28	51*
COCCCNC(=O)c1c(N)n(-c2ccc3c(c2)OCO3)c2nc3ccccc3nc12	-9	0	-21	-1	-11	105*
NNC(=O)c1csc(-c2ccc(C(F)(F)F)cc2Cl)n1	4	1	-19	0	8	3
Cc1ccc(CSc2ccc(C(=O)N3CCOCC3)cc2[N+](=O)[O-])cc1	-1	-10	-10	1	0	-7
CC1Cn2c(nnc2-c2cc3ccccc3cc2O)S1 (stereo not given)	1	3	-23	1	21	44*
COC(=O)c1ccc(NCC(=O)Nc2cc(C)cc(C)c2)cc1	33	11	-3	-1	57*	25
COc1ccc(C(=O)/C=C/NCc2ccc(F)cc2)cc1OC	17	5	-3	-1	31	62*
Cn1c(CC(=O)c2ccc(Br)cc2)[n+](C)c2ccccc21	1	2	-26	0	11	5
CCCCCCCCNC1=CC(=O)CC(C)(C)C1	23	7	4	-2	30	50*
Oc1ccc2ccccc2c1C=NC12CN3CCN(CN(C3)C1)C2	0	5	-7	1	13	44*
O=C(Nc1ccc(Br)cc1)c1cccc(S(=O)(=O)Nc2cnc3ccccc3c2)c1	7	0	-10	0	15	-6
Cn1c(CC(=O)NCCO)c(Sc2ccccc2)c2ccccc21	4	-9	-20	1	4	-23
CCc1ccc(NC2CC(=O)N(c3ccc(OC)cc3OC)C2=O)cc1 (stereo not given)	-18	43*	-18	-1	-4	-21
COc1ccc(CCN2C(=NC(=O)CCC(=O)O)SC3CS(=O)(=O)CC32)cc1OC (stereo not given)	4	-4	-26	1	4	-22
Cc1noc(C)c1C(=O)Nc1sc(C)c(-c2ccccc2)c1C#N	-10	2	-13	0	-5	-15
COc1ccc2nc(NC(=O)CSc3nnc(N)s3)sc2c1	-7	13	1	1	-1	0
CCN1CCN(C(=O)CSc2cc(=O)n(CC)c3ccccc23)CC1	-3	1	-13	0	6	5
COC(=O)c1csc(S(=O)(=O)N2CCCCC2)c1OC	-1	2	-23	1	11	4
COC(=O)c1scc(C)c1NC(=O)Nc1ccccc1	1	-1	-14	0	15	-61
Cc1ccc(N2CN=c3s/c(=C\c4ccccn4)c(=O)n3C2)cc1	5	5	-10	3.1*	10	-9
Cn1cnnc1SCC(=O)Nc1cc(S(=O)(=O)N2CCCCC2)ccc1Cl	-2	-6	-16	0	-3	-1
CCCN1C(=O)C2C(C(=O)Nc3cccc(OC)c3)C3C=CC2(O3)C1C(=O)NC1CCCCC1 (stereo not given)	0	3	-6	-1	15	-18
